Measurements as given in PubChem BioAssay AID463148 (The Scripps Research Institute Molecular Screening Center, 2010).
Active and inactive are the calls of the source.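 How the source made its calls: active means fold change inhibition above 1.5; inactive means the rest.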

Test system: GAL4DBD-VP16 transactivation domain fusion (Human herpesvirus 1 VP16)
Experiment: inhibition of VP16-driven luciferase reporter – cell-based, luminescence, HEK293T, powder samples, counter-screen for RORA inverse agonist project, late-stage follow-up (AID 463148)
Conditions: HEK293T GAL4-VP16 UAS-luciferase, 18-24 h, at 10 µM, hits give high values
In short: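 Assay system: transfected HEK293T GAL4-VP16 UAS-luciferase reporter cells; doses: single nominal compound concentration of 10 µM; incubation: 20 h compound exposure after transfection; measured by: luminescence of luciferase reporter; read-out basis: fold change relative to DMSO wells; controls: DMSO vehicle-treated cells as reference; repeats: six replicates per compound, averaged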

O=C(Nc1ccc(C(O)(C(F)(F)F)C(F)(F)F)cc1)c1ccccc1C(F)(F)F
fold change inhibition: 0.941 (inactive)

O=C(Nc1ccc(C(O)(C(F)(F)F)C(F)(F)F)cc1)c1ccc(F)cc1Cl
fold change inhibition: 1.01 (inactive)

O=C(Nc1ccc(C(O)(C(F)(F)F)C(F)(F)F)cc1)c1ccc(F)cc1F
fold change inhibition: 1.68

O=S(=O)(Nc1ccc(C(O)(C(F)(F)F)C(F)(F)F)cc1)c1cccs1
fold change inhibition: 0.97 (inactive)

O=C(Nc1ccc(C(O)(C(F)(F)F)C(F)(F)F)cc1)c1ccc(Cl)cc1
fold change inhibition: 1.27 (inactive)

O=C(Nc1ccc(C(O)(C(F)(F)F)C(F)(F)F)cc1)c1c(F)cccc1F
fold change inhibition: 1.05 (inactive)
